Source: ChEMBL document CHEMBL1142201, “Tolerance to the glycopeptides vancomycin and teicoplanin in coagulase-negative staphylococci” (2007)

Legend:
Format in all cases: functional
Staphylococcus [1] = test: Antibacterial activity against coagulase-negative Staphylococcus assessed as bacterial counts at 10 times MIC after 6 hrs
How it was run: (§1)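 CLSI time-kill in 50 ml Mueller-Hinton broth. Mean starting inoculum 5.6 log10 CFU/ml; vancomycin or teicoplanin at 10× MIC, with MIC from CLSI agar dilution. Counts taken just before and 6 and 24 h after antibiotic addition: samples diluted 10-fold to avoid carryover and plated in duplicate on prewarmed blood agar. Result given as Δlog CFU/ml; each strain run in duplicate.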

[2] = system: Staphylococcus lugdunensis; test: Reduction of vancomycin-tolerant Staphylococcus lugdunensis 111A53 isolate assessed as bacterial counts at 20 times MIC after 24 hrs by time-kill curve method
How it was run: (§2)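 CLSI time-kill in 50 ml Mueller-Hinton broth, mean starting inoculum 5.6 log10 CFU/ml. Vancomycin or teicoplanin at 5×, 10× or 20× the agar-dilution MIC. Viable counts taken before and 6 and 24 h after antibiotic addition; samples diluted 10-fold and plated in duplicate on prewarmed blood agar. Change reported as mean log CFU/ml.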

[3] = system: Staphylococcus lugdunensis; test: Reduction of teicoplanin-tolerant Staphylococcus lugdunensis 111A91 isolate assessed as bacterial counts at 5 times MIC after 6 hrs by time-kill curve method; how it was run: as §2
[4] = system: Staphylococcus lugdunensis; test: Reduction of teicoplanin-tolerant Staphylococcus lugdunensis 111A91 isolate assessed as bacterial counts at 10 times MIC after 6 hrs by time-kill curve method; how it was run: as §2
[5] = system: Staphylococcus lugdunensis; test: Reduction of teicoplanin-tolerant Staphylococcus lugdunensis 111A91 isolate assessed as bacterial counts at 20 times MIC after 6 hrs by time-kill curve method; how it was run: as §2
[6] = system: Staphylococcus lugdunensis; test: Reduction of teicoplanin-tolerant Staphylococcus lugdunensis 111A91 isolate assessed as bacterial counts at 5 times MIC after 24 hrs by time-kill curve method; how it was run: as §2
[7] = system: Staphylococcus lugdunensis; test: Reduction of teicoplanin-tolerant Staphylococcus lugdunensis 111A91 isolate assessed as bacterial counts at 10 times MIC after 24 hrs by time-kill curve method; how it was run: as §2
[8] = system: Staphylococcus lugdunensis; test: Reduction of teicoplanin-tolerant Staphylococcus lugdunensis 111A91 isolate assessed as bacterial counts at 20 times MIC after 24 hrs by time-kill curve method; how it was run: as §2
[9] = system: Staphylococcus lugdunensis; test: Ratio of MBC to MIC against vancomycin-tolerant Staphylococcus lugdunensis 111A53 isolate
How it was run: (§3)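 MBC/MIC by CLSI broth method, starting inoculum between 10^5 and 10^6 CFU/ml in Mueller-Hinton broth. Vancomycin and teicoplanin tested; S. aureus ATCC 25923 quality control included in each assay. Three separate assays, each ratio reported individually.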

[10] = system: Staphylococcus lugdunensis; test: Ratio of MBC to MIC against teicoplanin-tolerant Staphylococcus lugdunensis 111A91 isolate; how it was run: as §3
[11] = system: Staphylococcus lugdunensis; test: Antibacterial activity against coagulase-negative Staphylococcus lugdunensis 111A53 isolate assessed as bacterial counts at 10 times MIC after 6 hrs; how it was run: as §1
[12] = system: Staphylococcus lugdunensis; test: Antibacterial activity against coagulase-negative Staphylococcus lugdunensis 111A91 isolate assessed as bacterial counts at 10 times MIC after 6 hrs; how it was run: as §1
[13] = system: Staphylococcus lugdunensis; test: Antibacterial activity against coagulase-negative Staphylococcus lugdunensis isolate assessed as bacterial counts at 10 times MIC after 6 hrs; how it was run: as §1
[14] = system: Staphylococcus lugdunensis; test: Antibacterial activity against coagulase-negative Staphylococcus lugdunensis ATCC 49576 assessed as bacterial counts at 10 times MIC after 6 hrs; how it was run: as §1
[15] = system: Staphylococcus lugdunensis; test: Antibacterial activity against coagulase-negative Staphylococcus lugdunensis 111A223 isolate assessed as bacterial counts at 10 times MIC after 6 hrs; how it was run: as §1
[16] = system: Staphylococcus lugdunensis; test: Antibacterial activity against coagulase-negative Staphylococcus lugdunensis ATCC 43809 assessed as bacterial counts at 10 times MIC after 6 hrs; how it was run: as §1
[17] = system: Staphylococcus lugdunensis; test: Antibacterial activity against coagulase-negative Staphylococcus lugdunensis 111A229 isolate assessed as bacterial counts at 10 times MIC after 6 hrs; how it was run: as §1
Staphylococcus [18] = test: Antibacterial activity against coagulase-negative Staphylococcus assessed as bacterial counts at 10 times MIC after 24 hrs; how it was run: as §1
[19] = system: Staphylococcus lugdunensis; test: Antibacterial activity against coagulase-negative Staphylococcus lugdunensis 111A53 isolate assessed as bacterial counts at 10 times MIC after 24 hrs; how it was run: as §1
[20] = system: Staphylococcus lugdunensis; test: Antibacterial activity against coagulase-negative Staphylococcus lugdunensis 111A91 isolate assessed as bacterial counts at 10 times MIC after 24 hrs; how it was run: as §1
[21] = system: Staphylococcus lugdunensis; test: Antibacterial activity against coagulase-negative Staphylococcus lugdunensis isolate assessed as bacterial counts at 10 times MIC after 24 hrs; how it was run: as §1
[22] = system: Staphylococcus lugdunensis; test: Antibacterial activity against coagulase-negative Staphylococcus lugdunensis ATCC 49576 assessed as bacterial counts at 10 times MIC after 24 hrs; how it was run: as §1
[23] = system: Staphylococcus lugdunensis; test: Antibacterial activity against coagulase-negative Staphylococcus lugdunensis 111A223 isolate assessed as bacterial counts at 10 times MIC after 24 hrs; how it was run: as §1
[24] = system: Staphylococcus lugdunensis; test: Antibacterial activity against coagulase-negative Staphylococcus lugdunensis ATCC 43809 assessed as bacterial counts at 10 times MIC after 24 hrs; how it was run: as §1
[25] = system: Staphylococcus lugdunensis; test: Antibacterial activity against coagulase-negative Staphylococcus lugdunensis 111A229 isolate assessed as bacterial counts at 10 times MIC after 24 hrs; how it was run: as §1
[26] = system: Staphylococcus lugdunensis; test: Reduction of vancomycin-tolerant Staphylococcus lugdunensis 111A53 isolate assessed as bacterial counts at 5 times MIC after 6 hrs by time-kill curve method; how it was run: as §2
[27] = system: Staphylococcus lugdunensis; test: Reduction of vancomycin-tolerant Staphylococcus lugdunensis 111A53 isolate assessed as bacterial counts at 10 times MIC after 6 hrs by time-kill curve method; how it was run: as §2
[28] = system: Staphylococcus lugdunensis; test: Reduction of vancomycin-tolerant Staphylococcus lugdunensis 111A53 isolate assessed as bacterial counts at 20 times MIC after 6 hrs by time-kill curve method; how it was run: as §2
[29] = system: Staphylococcus lugdunensis; test: Reduction of vancomycin-tolerant Staphylococcus lugdunensis 111A53 isolate assessed as bacterial counts at 5 times MIC after 24 hrs by time-kill curve method; how it was run: as §2
[30] = system: Staphylococcus lugdunensis; test: Reduction of vancomycin-tolerant Staphylococcus lugdunensis 111A53 isolate assessed as bacterial counts at 10 times MIC after 24 hrs by time-kill curve method; how it was run: as §2

## CN[C@H](CC(C)C)C(=O)N[C@H]1C(=O)N[C@@H](CC(N)=O)C(=O)N[C@H]2C(=O)N[C@H]3C(=O)N[C@H](C(=O)N[C@H](C(=O)O)c4cc(O)cc(O)c4-c4cc3ccc4O)[C@H](O)c3ccc(c(Cl)c3)Oc3cc2cc(c3O[C@@H]2O[C@H](CO)[C@@H](O)[C@H](O)[C@H]2O[C@H]2C[C@](C)(N)[C@H](O)[C@H](C)O2)Oc2ccc(cc2Cl)[C@H]1O [VANCOMYCIN]
Staphylococcus [1]
  deltalog10CFU/ml: -2.98
[2]
  log10CFU/ml: -1.74
[3]
  log10CFU/ml: -1.16
[4]
  log10CFU/ml: -0.31
[5]
  log10CFU/ml: -0.56
[6]
  log10CFU/ml: -3.9
[7]
  log10CFU/ml: -3.53
[8]
  log10CFU/ml: -2.83
[9]
  Ratio: 8
[10]
  Ratio: 64
[11]
  deltalog10CFU/ml: -0.31
[12]
  deltalog10CFU/ml: -0.31
[13]
  deltalog10CFU/ml: -1.17
[14]
  deltalog10CFU/ml: -1.38
[15]
  deltalog10CFU/ml: -0.67
[16]
  deltalog10CFU/ml: -0.21
[17]
  deltalog10CFU/ml: -2.24
Staphylococcus [18]
  deltalog10CFU/ml: -4.8
[19]
  deltalog10CFU/ml: -1.94
[20]
  deltalog10CFU/ml: -3.53
[21]
  deltalog10CFU/ml: -4.1
[22]
  deltalog10CFU/ml: -3.91
[23]
  deltalog10CFU/ml: -1.65
[24]
  deltalog10CFU/ml: -2.18
[25]
  deltalog10CFU/ml: -2.42
[26]
  log10CFU/ml: -0.05
[27]
  log10CFU/ml: -0.31
[28]
  log10CFU/ml: -0.07
[29]
  log10CFU/ml: -1.72
[30]
  log10CFU/ml: -1.94
